For 29 compounds, IC50 and selectivity ratio results are on record in ChEMBL document CHEMBL1156777, “Synthesis and antiprotozoal activity of cationic 1,4-diphenyl-1H-1,2,3-triazoles” (J Med Chem, 2010).

By IC50 is commonly meant the concentration that gives 50% inhibition.

Data set [1] deals with Plasmodium falciparum. The data set is described as follows: Antiplasmodial activity against chloroquine-resistant Plasmodium falciparum K1 infected in human erythrocytes after 48 hrs assessed as [3H]hypoxanthine incorporation by liquid scintillation counting. In kind it is functional, organism-based.
For data set [2], the system named is L6. The data set is described as follows: Cytotoxicity against rat L6 cells after 70 hrs by alamar blue assay. The settings on record: L6, 70 h. Type of data set: cell-based. An outline of the steps: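 Cells were exposed to serial dilutions for 70 h at 37 °C, 5% CO₂, then given resazurin for 2–3 h. IC50 came from sigmoidal curves; two independent runs in duplicate. Top concentration was 90 μg/mL, converted to μM by molecular weight.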

Data set [3] in a line: Selectivity index, ratio of IC50 for rat L6 cells to IC50 for Plasmodium falciparum K1. The settings on record: read-out: Ratio IC50. Type of data set: toxicity, cell-based. An outline of the steps:
(§1)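 Each index is L6 IC50 divided by parasite IC50. L6 values are from the 70 h resazurin assay. T. b. rhodesiense STIB900 values are from the 70 h resazurin assay. P. falciparum K1 values are from erythrocytic-stage [³H]-hypoxanthine incorporation: 48 h drug exposure, then 24 h with label. L. donovani values are from the 72 h axenic amastigote CellTiter assay.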

In data set [4] the test system is Trypanosoma brucei rhodesiense. The data set is described as follows: Antitrypanosomal activity against Trypanosoma brucei rhodesiense STIB900 after 70 hrs by alamar blue assay. In kind it is functional, organism-based. The settings on record: STIB900, 70 h. A general note: Resazurin is reduced to fluorescent resorufin, in cell work by metabolically active cells.

In data set [5] the test system is Leishmania donovani. The data set is described as follows: Antileishmanial activity against Leishmania donovani MHOM/SD/62/1S-CL2D. Type of data set: functional, organism-based. An outline of the steps:
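Axenic amastigotes (MHOM/SD/62/1S-CL2_D) adapted from promastigotes and grown in amastigote medium at 37 °C. 6 × 10⁴ parasites per well were exposed to 2-fold serial dilutions for 72 h at 37 °C in humidified 5% CO₂. Growth was read with tetrazolium CellTiter reagent as absorbance at 490 nm. IC50 came from a four-parameter dose–response fit; duplicate determinations were averaged.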

Data set [6] is described as follows: Selectivity index, ratio of IC50 for rat L6 cells to IC50 for Trypanosoma brucei rhodesiense STIB900. In kind it is toxicity, cell-based. The note with it: read-out: Ratio IC50. An outline of the steps:
as §1

Molecules are shown by their SMILES.

For `COc1cc(C(=N)NC(C)C)ccc1-c1cn(-c2ccc(C(=N)NC(C)C)cc2)nn1`, the IC50 in data set [1] is 0.013 µM; in data set [2], over 166 µM; in data set [4], 0.201 µM; in data set [5], over 100 µM. The selectivity ratio was over 12800 in data set [3] and over 826 in data set [6].
Regarding `CC(C)NC(=N)c1cccc(-c2cn(-c3ccc(C(=N)NC(C)C)cc3O)nn2)c1`, the IC50 in data set [1] was 1.19 µM; in data set [2], over 187 µM; in data set [4] it was 18.7 µM; in data set [5], over 100 µM. For the same compound, the selectivity ratio in data set [3] was over 157; in data set [6] it was over 10.
For `c1cc(C2=NCCN2)cc(-n2cc(-c3ccc(C4=NCCN4)cc3)nn2)c1`, the IC50 was 0.095 µM in data set [1], 133 µM in data set [2], 0.461 µM in data set [4] and over 100 µM in data set [5]. Also, the selectivity ratio is 1400 in data set [3] and 289 in data set [6].
In the case of `COc1cc(C2=NCCN2)ccc1-n1cc(-c2cccc(C3=NCCN3)c2)nn1`, the IC50 was 0.058 µM in data set [1], over 173 µM in data set [2], 1.87 µM in data set [4] and over 100 µM in data set [5]. Further, the selectivity ratio in data set [3] is over 2980; in data set [6] it was over 93.
Turning to `COc1ccc(C(=N)NC(C)C)cc1-c1cn(-c2ccc(C(=N)NC(C)C)cc2)nn1`, the IC50 in data set [1] is 0.026 µM; in data set [2] it was over 177 µM; in data set [4], 0.077 µM; in data set [5], over 100 µM. Also, the selectivity ratio in data set [3] was over 6810; in data set [6], over 2300.
In the case of `COc1cc(C2=NCCN2)ccc1-c1cn(-c2cccc(C3=NCCN3)c2)nn1`, the IC50 in data set [1] was 0.064 µM; in data set [2], over 172 µM; in data set [4] it was 4.02 µM; in data set [5], over 100 µM. For the same compound, the selectivity ratio in data set [3] is over 2690; in data set [6], over 43.
Take `Oc1ccc(C2=NCCN2)cc1-n1cc(-c2cccc(C3=NCCN3)c2)nn1`: the IC50 in data set [1] is 0.325 µM; in data set [2], over 174 µM; in data set [4] it was 102 µM; in data set [5], over 100 µM. Moreover, the selectivity ratio is over 535 in data set [3] and over 2 in data set [6].
Turning to `Oc1cc(C2=NCCN2)ccc1-n1cc(-c2ccc(C3=NCCN3)cc2)nn1`, the IC50 in data set [1] was 0.041 µM; in data set [2], over 198 µM; in data set [4], 0.998 µM; in data set [5], over 100 µM. Also, the figures for the selectivity ratio in data set [3] and in data set [6] were over 4830 and over 198, respectively.
Regarding `COc1cc(C2=NCCN2)ccc1-c1cn(-c2ccc(C3=NCCN3)cc2)nn1`, the IC50 in data set [1] is 0.011 µM; in data set [2], 142 µM; in data set [4], 0.116 µM; in data set [5], over 100 µM. Besides, the selectivity ratio in data set [3] was determined as 12900; in data set [6], 1220.
As to `Oc1ccc(C2=NCCN2)cc1-n1cc(-c2ccc(C3=NCCN3)cc2)nn1`, the IC50 in data set [1] is 0.885 µM; in data set [2], over 175 µM; in data set [4], 19.6 µM; in data set [5] it was over 100 µM. In addition, the selectivity ratio in data set [3] is over 198; in data set [6], over 9.
With `CC(C)NC(=N)c1cccc(-n2cc(-c3cc(C(=N)NC(C)C)ccc3O)nn2)c1`, the IC50 in data set [1] was 0.229 µM; in data set [2], over 170 µM; in data set [4] it was 10.9 µM; in data set [5], over 100 µM. Moreover, the selectivity ratio in data set [3] was over 742; in data set [6], over 16.
With `COc1cc(C(=N)NC(C)C)ccc1-n1cc(-c2ccc(C(=N)NC(C)C)cc2)nn1`, the IC50 in data set [1] was 0.019 µM; in data set [2], over 164 µM; in data set [4], 0.328 µM; in data set [5], over 100 µM. The selectivity ratio was over 8630 in data set [3] and over 500 in data set [6].
For `COc1ccc(C(=N)NC(C)C)cc1-n1cc(-c2ccc(C(=N)NC(C)C)cc2)nn1`, the IC50 is 0.195 µM in data set [1], over 173 µM in data set [2], 0.447 µM in data set [4] and over 100 µM in data set [5]. Further, the selectivity ratio in data set [3] was over 887; in data set [6], over 387.
As to `Oc1cc(C2=NCCN2)ccc1-n1cc(-c2cccc(C3=NCCN3)c2)nn1`, the IC50 is 0.159 µM in data set [1], over 187 µM in data set [2], 11.1 µM in data set [4] and over 100 µM in data set [5]. The selectivity ratio is over 1180 in data set [3] and over 17 in data set [6].
With `COc1ccc(C(=N)NC(C)C)cc1-c1cn(-c2cccc(C(=N)NC(C)C)c2)nn1`, the IC50 is 0.106 µM in data set [1], over 176 µM in data set [2], 1.25 µM in data set [4] and over 100 µM in data set [5]. For the same compound, the results for the selectivity ratio in data set [3] and in data set [6] were over 1660 and over 141, respectively.
For `Oc1cc(C2=NCCN2)ccc1-c1cn(-c2cccc(C3=NCCN3)c2)nn1`, the IC50 is 0.016 µM in data set [1], over 183 µM in data set [2], 0.606 µM in data set [4] and over 100 µM in data set [5]. Besides, the selectivity ratio in data set [3] was over 11400; in data set [6], over 302.
For `N=C(N)c1cccc(-c2cn(-c3cc(C(=N)N)ccc3O)nn2)c1`, the IC50 in data set [1] was 8.93 µM; in data set [2], over 209 µM; in data set [4] it was 49.6 µM; in data set [5], over 100 µM. For the same compound, the selectivity ratio in data set [3] was over 23; in data set [6], over 4.
Regarding `CC(C)NC(=N)c1cccc(-c2cn(-c3cccc(C(=N)NC(C)C)c3)nn2)c1`, the IC50 was 0.118 µM in data set [1], over 184 µM in data set [2], 14.8 µM in data set [4] and over 100 µM in data set [5]. Further, the selectivity ratio in data set [3] was over 1560; in data set [6], over 12.
`N=C(N)c1ccc(-c2cn(-c3cc(C(=N)N)ccc3O)nn2)cc1`: the IC50 in data set [1] was 1.23 µM; in data set [2] it was over 203 µM; in data set [4], 6.64 µM; in data set [5] it was over 100 µM. The selectivity ratio was over 165 in data set [3] and over 31 in data set [6].
Consider `c1cc(C2=NCCN2)cc(-c2cn(-c3ccc(C4=NCCN4)cc3)nn2)c1`, for which the IC50 was 0.084 µM in data set [1], 127 µM in data set [2], 0.2 µM in data set [4] and over 100 µM in data set [5]. The selectivity ratio in data set [3] stood at 1510; in data set [6], 635.
As for `COc1ccc(C(=N)NC(C)C)cc1-n1cc(-c2cccc(C(=N)NC(C)C)c2)nn1`, the IC50 in data set [1] was 0.125 µM; in data set [2], 131 µM; in data set [4], 10.1 µM; in data set [5] it was over 100 µM. Besides, the selectivity ratio was found to be 1050 in data set [3] and 13 in data set [6].
On to `CC(C)NC(=N)c1cccc(-c2cn(-c3cc(C(=N)NC(C)C)ccc3O)nn2)c1`, for which the IC50 in data set [1] was 0.739 µM; in data set [2], over 167 µM; in data set [4], 13.9 µM; in data set [5] it was over 100 µM. The values for the selectivity ratio in data set [3] and in data set [6] were over 226 and over 12, respectively.
On to `COc1ccc(C(=N)N)cc1-c1cn(-c2cccc(C(=N)N)c2)nn1`, for which the IC50 in data set [1] is 0.024 µM; in data set [2], over 200 µM; in data set [4], 1.65 µM; in data set [5], over 100 µM. In addition, the selectivity ratio was over 8330 in data set [3] and over 121 in data set [6].
In the case of `c1cc(C2=NCCN2)cc(-c2cn(-c3cccc(C4=NCCN4)c3)nn2)c1`, the IC50 in data set [1] is 0.365 µM; in data set [2], over 197 µM; in data set [4] it was 14.1 µM; in data set [5] it was over 100 µM. The values for the selectivity ratio in data set [3] and in data set [6] were over 540 and over 14, respectively.
For the compound `Oc1ccc(C2=NCCN2)cc1-c1cn(-c2cccc(C3=NCCN3)c2)nn1`, the IC50 is 0.052 µM in data set [1], over 183 µM in data set [2], 11.7 µM in data set [4] and over 100 µM in data set [5]. The selectivity ratio in data set [3] is over 3520; in data set [6], over 16.
Regarding `CC(C)NC(=N)c1ccc(-c2cn(-c3cc(C(=N)NC(C)C)ccc3O)nn2)cc1`, the IC50 in data set [1] was 5.27 µM; in data set [2], over 170 µM; in data set [4], 15.1 µM; in data set [5], over 100 µM. In addition, the selectivity ratio in data set [3] is over 32; in data set [6], over 11.
Regarding `N=C(N)c1ccc(-c2cn(-c3ccc(C(=N)N)cc3O)nn2)cc1`, the IC50 in data set [1] was 0.17 µM; in data set [2], over 216 µM; in data set [4] it was 0.501 µM; in data set [5], over 100 µM. Moreover, the values for the selectivity ratio in data set [3] and in data set [6] were over 1270 and over 431, respectively.
As to `COc1ccc(C2=NCCN2)cc1-n1cc(-c2ccc(C3=NCCN3)cc2)nn1`, the concentration for half-maximal inhibition (IC50) in data set [1] was 0.022 µM; in data set [2], over 170 µM; in data set [4], 0.162 µM; in data set [5], over 100 µM. In addition, the results for the selectivity ratio in data set [3] and in data set [6] were over 7730 and over 1050, respectively.
Regarding `CC(C)NC(=N)c1ccc(-c2cn(-c3ccc(C(=N)NC(C)C)cc3O)nn2)cc1`, the IC50 in data set [1] was 0.8 µM; in data set [2], over 178 µM; in data set [4] it was 1.38 µM; in data set [5] it was over 100 µM. The selectivity ratio in data set [3] is over 223; in data set [6], over 129.
